Reference: ChEMBL document CHEMBL4311987, “Discovery of novel allosteric site and covalent inhibitors of FBPase with potent hypoglycemic effects” (Eur J Med Chem, 2019)

Test system: Hepatocyte
Assay: Cytotoxicity against C57BLKS rat Primary hepatocytes assessed as cell viability by measuring cellular protein level at 10 to 100 uM in presence of cAMP and Dex by bicinchoninic acid method
Assay type: cell-based
Method in brief: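 Primary hepatocytes isolated from rat, cultured overnight in DMEM with 10% FBS, then exposed to compounds. Cellular protein per group measured by bicinchoninic acid (BCA) method as a viability control. The same protein values serve to normalize glucose, TG and TC contents. Pathological stimulation where applicable: 1 µM dexamethasone plus 200 µM cAMP, or 25 mM glucose plus 500 nM insulin for 24 h. Means ± SEM, four independent experiments.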

CCOC(=O)C(C)(C)Oc1ccc(F)c(/C=C/[N+](=O)[O-])c1
Activity: Non-Toxic
